Screening results from PubChem.
SENP7 inh: SENP7 protease inhibitors, primary screen, biochemical, luminescence, uHTS. Sentrin-specific protease 7 (Homo sapiens), Q9BQF6. recombinant SENP7, Z-RLRGG-aminoluciferin luminescence, 40 min. inhibition, % at 5 µM. 1.5% of 330,000 active. AID 434973, 2010;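 active = inhibition above about 50% at the single test dose, limit read from the data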;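 also: plate controls were DMSO with enzyme for no effect and no enzyme buffer wells for full effect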
SENP8 block-1: human SENP8 protease inhibitors, primary screen, biochemical, fluorescence, Nedd8 protein substrate, uHTS | recombinant SENP8 | inhibition, % at 20 µM | 0.64% of 360,000 active; in the data active = inhibition mostly above about 40%, no sharp cut-off; inactive = mostly below about 27%
Target sequence (Q96LD8 whole entry, looked up): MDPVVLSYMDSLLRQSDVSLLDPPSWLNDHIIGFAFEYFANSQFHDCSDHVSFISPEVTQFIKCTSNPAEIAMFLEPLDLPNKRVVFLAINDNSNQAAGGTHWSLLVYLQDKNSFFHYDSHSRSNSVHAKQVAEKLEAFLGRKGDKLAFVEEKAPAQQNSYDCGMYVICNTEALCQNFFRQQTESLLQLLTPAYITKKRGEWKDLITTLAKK
SENP6 block: SENP6 protease inhibitors, primary screen, biochemical, luminescence, uHTS; 1.8% of 330,000 active; Recombinant SENP6 catalytic domain, aminoluciferin luminescence; inhibition, % at 10 µM; AID 2599, 2010;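 active = inhibition above about 50% at the single tested dose, limit read from the data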;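 also: plate controls were DMSO wells with enzyme for no effect and DMSO wells lacking enzyme for full effect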
Target sequence (Q9GZR1 628-1112 limits assumed): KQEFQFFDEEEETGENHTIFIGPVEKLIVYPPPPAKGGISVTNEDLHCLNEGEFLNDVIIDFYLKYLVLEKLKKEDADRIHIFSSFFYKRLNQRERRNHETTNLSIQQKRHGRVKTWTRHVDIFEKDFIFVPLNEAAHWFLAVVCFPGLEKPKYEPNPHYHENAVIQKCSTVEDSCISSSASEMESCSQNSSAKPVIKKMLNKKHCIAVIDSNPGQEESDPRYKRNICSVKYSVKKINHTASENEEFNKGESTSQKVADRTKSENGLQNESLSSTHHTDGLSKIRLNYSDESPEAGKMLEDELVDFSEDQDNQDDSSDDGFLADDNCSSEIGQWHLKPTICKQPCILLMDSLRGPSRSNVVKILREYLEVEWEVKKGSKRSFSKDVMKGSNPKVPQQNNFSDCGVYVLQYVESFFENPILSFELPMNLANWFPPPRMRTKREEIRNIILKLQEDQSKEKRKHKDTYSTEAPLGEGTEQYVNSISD
SENP8 block-2: SENP8 protease inhibitors, primary screen, biochemical, luminescence; 1.2% of 330,000 active; purified SENP8, Z-RLRGG-aminoluciferin cleavage; inhibition, % at 10 µM; Sentrin-specific protease 8 (Homo sapiens), Q96LD8; in the data active = inhibition above about 50%
SENP1 inh: human SENP1 catalytic domain inhibitors, primary screen, biochemical, FRET, uHTS | Sentrin-specific protease 1 (Homo sapiens), Q9P0U3 | recombinant SENP1 catalytic domain, CyPet-SUMO1-YPet FRET cleavage | inhibition, % at 10 µM | 0.21% of 360,000 active | AID 624204, 2012;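 active = inhibition at least 30% at 10 µM, raw YFP signal under a set limit, fluorescence ratio 0.5 to 1.5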;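 also: 0% = enzyme with DMSO and 100% = no enzyme wells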
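Material – human SENP1 catalytic domain · Input – SENP1 enzyme, 20 pM final · Compound dosing – single concentration of 10 µM compound, 0.5% DMSO final · Timing – enzyme reaction for 50 min at room temperature, dark · Measured by – FRET fluorescence in CFP and YFP emission channels · Control set – no-enzyme wells low, DMSO-plus-enzyme wells high control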
UCH37 inh: inhibitors of human UCH37 deubiquitinase, primary screen, biochemical, Ub-AMC cleavage, fluorescence; Ubiquitin carboxyl-terminal hydrolase isozyme L5 (Homo sapiens), Q9Y5K5; purified proteasome/UCH37; inhibition, % (concentration not given with the values); 0.33% of 330,000 active;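 active = mean inhibition over replicate wells above about 20%, limit read from the data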;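 also: 0% = compound-free wells with enzyme and 100% = wells lacking proteasome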
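Test system – human UCH37 enzyme supplied as purified proteasome complex · Incubation – 30 min preincubation with enzyme, 25 min cleavage at room temperature · Detection – AMC fluorescence from Ub-AMC cleavage, excitation 355 nm, emission 460 nm · Benchmarks – no-proteasome wells (full inhibition) and compound-free wells (no inhibition)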
UCH37 confirm: retest of human UCH37 deubiquitinase inhibitors, confirmation, biochemical, Ub-AMC cleavage rate, fluorescence | 27% of 480 active | inhibition, % at 20 µM | shares compounds with UCH37 inh | Proteasome-bound UCH37;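 active = average inhibition over replicates above about 50%, so the earlier screening hit is confirmed, limit read from the data; inactive = the rest, counted as false positives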;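 also: based on cleavage rate fitted by regression over a 30 min kinetic read; 0% = proteasome plus Ub-AMC and 100% = Ub-AMC without proteasome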
* marks the source's active call; other numbers are inactive results; / = not tested or not shown; ! = a repeat was not active. An excerpt weighted towards active compounds, which were near 2.6% of everything screened.

SMILES	SENP7 inh	SENP8 block-1	SENP6 block	SENP8 block-2	SENP1 inh	UCH37 inh	UCH37 confirm
CCCC(=NNC(=O)CNC(=O)c1ccc(Cl)cc1)c1ccccc1	/	/	/	/	/	1.7	/
O=C1C(O)=C(O)C(=O)c2ccccc21	54.9*	60.7*	79.6*	57.6*	3.6	72.5*	-37.7
COC(=O)c1cc(C)nc2c1C(=O)C(=O)C=C2N1CCOCC1	93.2*	111.0*	90.4*	98.3*	9.5	100.2*	100.4*
N#C/C(=C/c1ccc(N2CCOCC2)o1)C(=O)NC1CCCCC1	8.2	1.4	-25.8	-1.5	-33.1	26.6*	19.3
COC1=C(c2ccccc2)C(=O)c2ccccc2C1=O	12.7	91.9*	28.4	3.0	13.0	26.5*	32.5
O=C(Oc1ccc(C=NO)cc1)c1ccccc1	/	/	/	/	/	1.3	/
COc1ccc(NC(=O)/C(C#N)=C\c2ccc(N3CCOCC3)o2)cc1	15.6	45.0*	-1.1	4.1	-26.1	27.2*	14.2
Cc1[nH]n(-c2ccccc2)c(=O)c1C=NN(c1ccccc1)c1ccccc1	/	/	/	/	/	1.6	/
O=S(=O)(c1ccccc1S(=O)(=O)N1CCCCC1)N1CCCCC1	-3.0	11.7	6.3	9.0	-0.4	-0.4	/
O=C(O)c1ccc(NN=C/C=C/c2ccccc2)cc1	/	/	/	/	/	18.1	/
CCCCCCCCCCCCCCCC[n+]1cccc(C(=O)N(CC)CC)c1	1.1	17.3	-33.3	-38.5	1.3	58.2*!	65.8*
CCC(C)(C)c1ccc(OCCCC[n+]2ccc(C)cc2)c(C(C)(C)CC)c1	-4.9	/	-10.5	-14.6	/	26.5*	20.6
CC(C)CNC(=O)COc1cccc(C(=O)NCc2ccccc2)c1	4.6	-1.0	1.5	-2.7	2.4	35.8*	11.7
N#C/C(=C\c1ccc(N2CCOCC2)o1)C(=O)Nc1ccc(O)cc1	-10.0	30.7	-2.9	-8.6	-22.0	28.6*	25.4
CN1CCN(N=Cc2nc(-c3ccccc3)n3ccccc23)CC1	/	/	/	/	/	5.5	/
CCCCCCCCCCCCCCCC[n+]1ccccc1	/	13.0	/	/	0.2	79.2*	97.4*
COc1ccc(C=NNC(=O)CCc2ccccc2)cc1O	/	/	/	/	/	2.5	/
CC1(C)CCCC2=C1CC1C(=O)N(Cc3cccnc3)C(=O)C1C2 (stereo not drawn)	0.6	-1.5	-4.4	-0.2	0.0	38.7*	45.7
Oc1ccccc1C=Nn1c(-c2ccccc2)n[nH]c1=S	/	/	/	/	/	1.1	/
CC(=O)NNc1nc(-c2ccc(NC(C)=O)cc2)cs1	1.3	-4.5	-17.5	-10.5	2.6	37.0*	-21.9
Cc1ccc(NC(=O)COC(=O)c2ccc([N+](=O)[O-])s2)c(C)c1	17.8	39.5	27.9	43.2	2.0	31.4*	20.0
CC(=O)NC1=C(NC2CCS(=O)(=O)C2)C(=O)c2ccccc2C1=O (stereo not drawn)	14.1	45.8*	18.2	5.6	2.4	28.1*	26.5
Cc1ccccc1NC(=O)c1ccc(Cn2cc([N+](=O)[O-])cn2)o1	2.8	1.1	1.4	0.2	-2.3	1.8	/
O=C1C=C(N2CCCCC2)c2ccccc2C1=O	54.6*	-432.0	93.3*	82.6*	-0.9	90.4*	146.6*
Cc1nnc(SCc2cc(=O)[nH]c(N3CCN(C)CC3)n2)s1	0.6	18.4	-13.2	-7.3	0.5	0.0	/
SMILES	SENP7 inh	SENP8 block-1	SENP6 block	SENP8 block-2	SENP1 inh	UCH37 inh	UCH37 confirm
c1cncc(-c2nnc(-c3cccs3)o2)c1	0.4	-132.7	8.2	-7.0	-1.1	-21.4	/
CC(=NNC(=S)Nc1ccc(F)cc1)c1ccc2c(c1)OCCO2	/	/	/	/	/	2.9	/
CCC(C)(C)c1ccc(OCCCC[n+]2cccc(C)c2C)c(C(C)(C)CC)c1	0.3	19.2	-32.5	-17.9	6.9	38.1*	59.4*
CCN(CC)C(=O)c1ccc(/C=C/c2c[nH]c3ccccc23)[n+](C)c1	9.2	22.2	1.2	0.8	-16.1	28.9*	33.3
N#C/C(=C/c1ccc(N2CCCCC2)o1)C(=O)Nc1ccc2ccccc2c1	/	4.5	/	/	-23.9	3.2	/
CCc1nc2ccccc2c(C(=O)OCC(=O)C(C)(C)C)c1C	-7.2	3.3	-27.7	-3.6	-0.7	1.6	/
Cc1ccc(S(=O)(=O)N=C2SC(CC(=O)Nc3ccc(F)cc3)C(=O)N2c2ccccc2)cc1 (stereo not drawn)	/	/	/	/	/	-0.6	/
COc1ccc(-n2c(C)cc(/C=C3\C(=O)NN(c4ccccc4)C3=O)c2C)cc1	13.7	19.1	38.2	27.6	1.4	9.4	/
Cc1ccc(C=NNC(=O)CN2CCN(Cc3ccccc3)CC2)s1	/	/	/	/	/	4.7	/
O=C1/C(=N\S(=O)(=O)c2cccs2)C([n+]2ccccc2)=C([O-])c2ccccc21	40.9	104.7*	68.6*	39.1	0.3	50.6*	39.6
Nn1nnc2ccccc21	-7.7	5.8	-25.6	-2.6	3.3	1.3	/
Cc1ccc(C)c(-n2nnnc2SCC(=O)NCCC2=CCCCC2)c1	-1.5	19.9	3.2	-0.3	-0.2	59.3*	46.7
Cc1ccc(C(=O)NN=Cc2cccn2C)cn1	/	/	/	/	/	14.6	/
NC(=O)C1CCN(C2=C(NS(=O)(=O)c3ccc(Cl)cc3)C(=O)c3ccccc3C2=O)CC1	14.7	44.5*	5.7	6.2	1.7	33.4*	30.0
O=C(NN=Cc1coc2ccccc2c1=O)c1cc(Br)ccc1O	/	/	/	/	/	-68.9	/
Cc1ccc(N2C(=O)[C@@H]3[C@H](C2=O)C2c4ccccc4C=CN2[C@@H]3C(=O)c2ccco2)c(C)c1 (stereo partly drawn)	50.9*	-122.6	42.5	41.6	5.6	28.4*	2.8
COc1cc(/C=C2/C(=O)N(c3ccc(C(=O)O)cc3)N=C2C)cc(OC)c1O	47.2	24.4	30.6	7.5	3.3	9.9	/
COc1cc(/C=C2/SC(=O)N(Cc3ccccc3)C2=O)ccc1OCc1ccncc1	3.8	-109.2	6.3	0.6	-1.7	-4.7	/
O=C(O)c1ccccc1C=NNc1ccc(S(=O)(=O)N2CCOCC2)cc1[N+](=O)[O-]	/	/	/	/	/	14.9	/
Cc1cccc(NC(=O)c2onc3c2CCCC3)c1C	25.1	10.6	49.1	24.1	0.3	-2.7	/
Cc1[nH]n(-c2ccccc2)c(=O)c1C(c1cccc([N+](=O)[O-])c1O)c1c(C)[nH]n(-c2ccccc2)c1=O	30.8	32.8	27.9	1.1	2.9	2.9	/
CCCCCCCCCCCCCCCC[n+]1ccc(C(N)=O)cc1	8.0	14.0	-16.6	2.9	-1.6	68.0*	71.2*
